Assays:
Rattus norvegicus = assay: Mean dose required to reverse m-chlorophenyl-piperazine (mCPP) induced hypolocomotion (7 mg/kg ip administered 30 min pretest); format: functional; conditions: 0.5 h, read-out: ID50 (the source's name)
Summary of the method: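 Test compound given orally. Hypolocomotion was induced by mCPP, 7 mg/kg ip, 30 min pretest. The ID50 is the dose reversing hypolocomotion by 50%, reported as mean with confidence limits.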

Cytochrome P450 2C9 = Cytochrome P450 2C9 (Homo sapiens, UniProt P11712); assay: Inhibition of heterologously expressed human Cytochrome P450 2C9 at 100 uM; format: ADME
Cytochrome P450 1A2 = molecular target: T1, Cytochrome P450 1A2 (Homo sapiens, UniProt P05177); assay: Inhibition of heterologously expressed human Cytochrome P450 1A2 at 500 uM; format: ADME
T1 sequence (P05177 whole entry): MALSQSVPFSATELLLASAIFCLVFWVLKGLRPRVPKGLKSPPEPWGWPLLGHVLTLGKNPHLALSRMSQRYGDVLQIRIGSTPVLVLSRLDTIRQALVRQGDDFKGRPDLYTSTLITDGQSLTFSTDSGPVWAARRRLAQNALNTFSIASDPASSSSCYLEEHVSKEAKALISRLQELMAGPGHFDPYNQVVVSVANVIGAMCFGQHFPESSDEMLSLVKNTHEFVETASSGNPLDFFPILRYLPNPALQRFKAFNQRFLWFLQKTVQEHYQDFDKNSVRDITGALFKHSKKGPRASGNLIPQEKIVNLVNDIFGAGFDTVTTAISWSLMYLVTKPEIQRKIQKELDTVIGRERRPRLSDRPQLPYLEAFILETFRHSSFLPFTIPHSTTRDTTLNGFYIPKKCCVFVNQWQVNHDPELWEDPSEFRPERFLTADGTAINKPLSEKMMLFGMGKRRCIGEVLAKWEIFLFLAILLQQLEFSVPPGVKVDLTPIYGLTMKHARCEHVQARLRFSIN

[1] = molecular target: 5-hydroxytryptamine receptor 2B (Homo sapiens, UniProt P41595); assay: Displacement of [3H]5-HT from 5-hydroxytryptamine 2B receptor expressed in HEK 293 cells; format: cell-based, HEK293
Summary of the method: (§1)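 Human cloned receptors expressed in HEK 293 cells. Radioligands: [3H]5-HT for 5-HT2B, [3H]ketanserin for 5-HT2A, [3H]mesulergine for 5-HT2C. Each value is the mean of at least two determinations, each within 0.2 log unit of the mean.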

Cytochrome P450 3A4 [2] = molecular target: T2, Cytochrome P450 3A4 (Homo sapiens, UniProt P08684); assay: Inhibition of heterologously expressed human Cytochrome P450 3A at 1 uM; format: ADME
Cytochrome P450 2D6 = Cytochrome P450 2D6 (Homo sapiens, UniProt P10635); assay: Inhibition of heterologously expressed human Cytochrome P450 2D6 at 10 uM; format: ADME
[3] = molecular target: Cytochrome P450 2C19 (Homo sapiens) (UniProt P33261); assay: Inhibition of heterologously expressed human Cytochrome P450 2C19 at 100 uM
[4] = molecular target: 5-hydroxytryptamine receptor 2A (Homo sapiens, UniProt P28223); assay: Displacement of [3H]ketanserin from 5-hydroxytryptamine 2A receptor expressed in HEK 293 cells; format: cell-based, HEK293; summary of the method: as §1
[5] = molecular target: Serotonin 2 receptors; 5-HT2a & 5-HT2c (Homo sapiens) (UniProt P28223+P28335); assay: Selectivity for 5-HT2C over 5-HT2A receptor; format: protein assay
[6] = molecular target: T3, 5-hydroxytryptamine receptor 2C (Homo sapiens, UniProt P28335); assay: Displacement of [3H]mesulergine from 5-hydroxytryptamine 2C receptor expressed in HEK 293 cells; format: cell-based, HEK293; summary of the method: as §1
T3 sequence (P28335 whole entry): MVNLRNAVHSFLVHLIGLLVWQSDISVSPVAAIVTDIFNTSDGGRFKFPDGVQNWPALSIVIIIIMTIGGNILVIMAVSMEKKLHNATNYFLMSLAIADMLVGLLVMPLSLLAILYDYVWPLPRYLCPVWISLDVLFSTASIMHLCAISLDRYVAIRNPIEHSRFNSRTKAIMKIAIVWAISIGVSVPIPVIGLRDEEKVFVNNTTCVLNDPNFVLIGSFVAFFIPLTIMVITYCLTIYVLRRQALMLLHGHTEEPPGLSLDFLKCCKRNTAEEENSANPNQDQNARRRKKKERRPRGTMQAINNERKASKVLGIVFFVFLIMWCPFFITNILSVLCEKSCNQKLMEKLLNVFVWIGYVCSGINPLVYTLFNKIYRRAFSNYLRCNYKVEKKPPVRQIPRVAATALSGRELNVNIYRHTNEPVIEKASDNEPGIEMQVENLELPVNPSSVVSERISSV

[7] = molecular target: Cytochrome P450 2C19 (Homo sapiens) (UniProt P33261); assay: Inhibition of heterologously expressed human Cytochrome P450 2C19 at 100 uM; remark: listed apart in the source
Cytochrome P450 3A4 [8] = molecular target: T2, Cytochrome P450 3A4; assay: Inhibition of heterologously expressed human Cytochrome P450 3A at 1 uM

Cytochrome P450 2D6, sequence (P10635 whole entry): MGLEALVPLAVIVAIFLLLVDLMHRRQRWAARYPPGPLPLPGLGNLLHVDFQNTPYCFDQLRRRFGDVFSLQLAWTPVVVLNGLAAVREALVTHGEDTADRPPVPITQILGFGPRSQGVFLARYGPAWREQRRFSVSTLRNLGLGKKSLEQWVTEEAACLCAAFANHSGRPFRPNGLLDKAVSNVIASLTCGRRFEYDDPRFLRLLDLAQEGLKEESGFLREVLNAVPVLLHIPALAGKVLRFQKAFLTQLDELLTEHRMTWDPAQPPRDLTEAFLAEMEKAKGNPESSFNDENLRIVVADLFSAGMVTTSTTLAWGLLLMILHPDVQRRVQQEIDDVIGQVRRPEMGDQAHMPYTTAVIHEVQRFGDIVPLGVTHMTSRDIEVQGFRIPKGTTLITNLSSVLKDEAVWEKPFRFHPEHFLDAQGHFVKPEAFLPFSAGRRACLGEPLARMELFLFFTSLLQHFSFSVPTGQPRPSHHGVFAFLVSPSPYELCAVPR
Serotonin 2 receptors; 5-HT2a & 5-HT2c (Homo sapiens), sequence (P28223 whole entry, looked up, one chain of several): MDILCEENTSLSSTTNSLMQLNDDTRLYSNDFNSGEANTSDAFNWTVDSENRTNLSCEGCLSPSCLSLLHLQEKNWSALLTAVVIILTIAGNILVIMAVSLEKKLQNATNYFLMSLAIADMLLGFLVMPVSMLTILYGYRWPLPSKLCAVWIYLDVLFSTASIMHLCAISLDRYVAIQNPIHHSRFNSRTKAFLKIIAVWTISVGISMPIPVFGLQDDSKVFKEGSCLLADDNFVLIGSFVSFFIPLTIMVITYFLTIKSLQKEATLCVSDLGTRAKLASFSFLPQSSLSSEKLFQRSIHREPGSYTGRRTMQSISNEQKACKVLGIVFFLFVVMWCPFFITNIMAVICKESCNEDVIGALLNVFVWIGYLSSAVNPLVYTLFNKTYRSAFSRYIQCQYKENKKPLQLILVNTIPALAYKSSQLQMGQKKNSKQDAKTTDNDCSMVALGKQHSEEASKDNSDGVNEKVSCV
5-hydroxytryptamine receptor 2A, sequence (P28223 whole entry): as the sequence (P28223 whole entry, looked up, one chain of several) above
Cytochrome P450 2C9, sequence (P11712 whole entry): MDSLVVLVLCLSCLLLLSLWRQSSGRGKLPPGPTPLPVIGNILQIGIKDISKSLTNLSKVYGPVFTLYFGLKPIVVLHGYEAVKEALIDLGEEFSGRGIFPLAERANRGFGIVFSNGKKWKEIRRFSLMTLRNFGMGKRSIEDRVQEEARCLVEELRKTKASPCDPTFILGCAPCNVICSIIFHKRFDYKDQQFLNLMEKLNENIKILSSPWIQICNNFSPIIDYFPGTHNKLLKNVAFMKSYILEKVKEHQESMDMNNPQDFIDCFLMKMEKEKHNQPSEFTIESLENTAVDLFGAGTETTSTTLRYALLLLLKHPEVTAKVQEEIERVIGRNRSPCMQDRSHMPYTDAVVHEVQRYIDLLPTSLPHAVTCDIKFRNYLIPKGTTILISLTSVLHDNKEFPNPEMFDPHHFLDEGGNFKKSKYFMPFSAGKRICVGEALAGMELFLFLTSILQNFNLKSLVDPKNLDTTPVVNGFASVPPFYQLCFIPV
5-hydroxytryptamine receptor 2B, sequence (P41595 whole entry): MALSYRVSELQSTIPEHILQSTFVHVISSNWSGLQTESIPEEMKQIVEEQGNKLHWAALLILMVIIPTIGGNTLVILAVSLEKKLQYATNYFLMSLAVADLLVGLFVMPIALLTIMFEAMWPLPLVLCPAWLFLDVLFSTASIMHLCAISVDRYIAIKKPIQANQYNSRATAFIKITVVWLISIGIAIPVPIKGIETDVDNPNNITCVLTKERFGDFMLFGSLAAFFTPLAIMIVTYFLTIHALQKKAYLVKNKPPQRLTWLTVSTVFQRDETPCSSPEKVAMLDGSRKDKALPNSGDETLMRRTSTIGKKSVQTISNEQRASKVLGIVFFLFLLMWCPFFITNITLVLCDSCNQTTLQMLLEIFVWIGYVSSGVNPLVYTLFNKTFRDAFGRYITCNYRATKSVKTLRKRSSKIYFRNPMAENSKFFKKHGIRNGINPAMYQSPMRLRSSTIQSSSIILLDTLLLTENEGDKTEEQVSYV
T2 sequence (P08684 whole entry): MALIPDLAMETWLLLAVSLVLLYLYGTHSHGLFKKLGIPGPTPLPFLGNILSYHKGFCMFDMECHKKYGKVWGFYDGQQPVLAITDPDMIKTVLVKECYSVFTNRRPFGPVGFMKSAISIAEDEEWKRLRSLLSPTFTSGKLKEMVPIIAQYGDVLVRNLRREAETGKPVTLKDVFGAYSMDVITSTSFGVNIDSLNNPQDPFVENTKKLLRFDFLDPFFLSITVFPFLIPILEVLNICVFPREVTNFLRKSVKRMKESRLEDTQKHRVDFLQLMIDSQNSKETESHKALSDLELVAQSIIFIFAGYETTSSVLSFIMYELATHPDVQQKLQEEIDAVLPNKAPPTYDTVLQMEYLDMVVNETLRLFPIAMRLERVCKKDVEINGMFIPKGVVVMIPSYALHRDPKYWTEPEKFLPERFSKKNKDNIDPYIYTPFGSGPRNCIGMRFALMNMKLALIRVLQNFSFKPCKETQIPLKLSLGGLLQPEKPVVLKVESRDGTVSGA
Cytochrome P450 2C19 (Homo sapiens), sequence (P33261 whole entry, looked up): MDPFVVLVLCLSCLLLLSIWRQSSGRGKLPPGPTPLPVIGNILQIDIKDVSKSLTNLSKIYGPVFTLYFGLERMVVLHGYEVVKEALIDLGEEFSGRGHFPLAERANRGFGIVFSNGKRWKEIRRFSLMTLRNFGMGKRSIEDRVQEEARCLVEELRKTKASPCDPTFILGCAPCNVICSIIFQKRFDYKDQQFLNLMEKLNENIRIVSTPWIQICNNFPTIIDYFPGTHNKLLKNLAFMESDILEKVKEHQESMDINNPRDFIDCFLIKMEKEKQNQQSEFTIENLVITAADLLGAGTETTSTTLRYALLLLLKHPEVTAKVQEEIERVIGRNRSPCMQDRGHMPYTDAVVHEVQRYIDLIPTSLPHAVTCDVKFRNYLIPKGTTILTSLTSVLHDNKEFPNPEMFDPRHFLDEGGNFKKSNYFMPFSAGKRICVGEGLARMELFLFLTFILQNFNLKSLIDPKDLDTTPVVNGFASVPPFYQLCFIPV

SMILES	ED50 (Rattus norvegicus)	IC50 (Cytochrome P450 2C9)	IC50 (Cytochrome P450 1A2)	Ki [1]	IC50 (Cytochrome P450 3A4 [2])	IC50 (Cytochrome P450 2D6)	IC50 [3]	Ki [4]	Selectivity ratio [5]	Ki [6]	IC50 [7]	IC50 (Cytochrome P450 3A4 [8])
Cc1cc2c(cc1Cl)N(C(=O)Nc1ccc(Oc3cccnc3C)nc1)CC2 [SB-242084]	2 mg/kg	> 100000 nM	> 100000 nM	100 nM	> 100000 nM	> 100000 nM	> 100000 nM	158 nM	160	1 nM		
Cn1ccc2cc3c(cc21)CCN3C(=O)Nc1cccnc1	5.5 mg/kg	> 100000 nM	50 nM	25.1 nM		30000 nM		2000 nM			> 100000 nM	
CSc1cc2c(cc1C(F)(F)F)N(C(=O)Nc1cccnc1)CC2	1.5 mg/kg	> 100000 nM	13 nM	12.6 nM		110 nM		398 nM		2.51 nM		> 100000 nM
CSc1cc2c(cc1Cl)N(C(=O)Nc1cccnc1)CC2	10 mg/kg							2510 nM	420	6.31 nM		
Cc1cc2c(cc1Cl)N(C(=O)Nc1cccnc1)CC2	0.6 mg/kg							158 nM	30	6.31 nM		

Source: ChEMBL document CHEMBL1130195, “6-Chloro-5-methyl-1-[[2-[(2-methyl-3-pyridyl)oxy]-5-pyridyl]carbamoyl]- indoline (SB-242084): the first selective and brain penetrant 5-HT2C receptor antagonist” (J Med Chem, 1997)
